# Key:
# [1] = target: T1, Human immunodeficiency virus type 1 integrase (Human immunodeficiency virus 1, UniProt Q7ZJM1); test: Inhibitory concentration against purified recombinant integrase by strand transfer in vitro assay (experiment 1)
# Outline: (§1)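 Recombinant wild-type HIV-1 integrase, final 200 nM, preincubated with inhibitor for 30 min at 30 °C. Buffer: 50 mM NaCl, HEPES/MOPS, 7.5 mM MnCl2 when specified, 10% DMSO, 10% glycerol, BSA, 2-mercaptoethanol. Then 20 nM 5′-32P-labeled 21-mer U5 LTR duplex (AE117/AE118) added for 60 min. Products separated on denaturing 20% urea gel and quantified by phosphorimager. 3′-processing (19-mer) and strand transfer products read in one reaction. IC50 read from plot of concentration vs percent inhibition, several concentrations.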
# [2] = target: T1, Human immunodeficiency virus type 1 integrase; test: Inhibitory concentration against purified recombinant integrase by 3'-processing in 3D search (experiment 1); outline: as §1
# [3] = target: T1, Human immunodeficiency virus type 1 integrase; test: Inhibitory concentration against purified recombinant integrase by 3'-processing in vitro assay (experiment 2); outline: as §1
# [4] = target: T1, Human immunodeficiency virus type 1 integrase; test: Inhibitory concentration against purified recombinant integrase by 3'-processing in 3D search (experiment 2); outline: as §1
# [5] = target: T1, Human immunodeficiency virus type 1 integrase; test: Inhibitory concentration against purified recombinant integrase by strand transfer 3D search (experiment 2); outline: as §1
# [6] = target: T1, Human immunodeficiency virus type 1 integrase; test: Inhibitory concentration against purified recombinant integrase by 3'-processing in vitro assay (experiment 1); outline: as §1
# [7] = target: T1, Human immunodeficiency virus type 1 integrase; test: Inhibitory concentration against purified recombinant integrase by strand transfer 3D search (experiment 1); outline: as §1
# [8] = target: T1, Human immunodeficiency virus type 1 integrase; test: Inhibitory concentration against purified recombinant integrase by strand transfer in vitro assay (experiment 2); outline: as §1
# [9] = target: Human immunodeficiency virus type 1 integrase (Human immunodeficiency virus 1) (UniProt Q7ZJM1); test: Percentage inhibition was obtained by performing in vitro assay on purified recombinant integrase by 3''-processing method at 100 micro g/mL (experiment 2)
# Outline: (§2)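 Single concentration of 100 µg/mL tested. Recombinant HIV-1 integrase (200 nM final) preincubated with compound for 30 min at 30 °C in Mn2+/DMSO buffer, then reacted for 60 min with 20 nM 5′-32P-labeled 21-mer LTR duplex. Gel and phosphorimager quantitation of 19-mer 3′-processing and strand transfer products. %I = 100×[1−(D−C)/(N−C)], relative to DNA-alone and DNA+integrase controls.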
# [10] = target: Human immunodeficiency virus type 1 integrase (Human immunodeficiency virus 1) (UniProt Q7ZJM1); test: Percentage inhibition was obtained by performing in vitro assay on purified recombinant integrase by strand transfer method at 100 micro g/mL (experiment 2); outline: as §2
# [11] = target: Human immunodeficiency virus type 1 integrase (Human immunodeficiency virus 1) (UniProt Q7ZJM1); test: Percentage inhibition was obtained by performing in vitro assay on purified recombinant integrase by strand transfer method at 100 micro g/mL (experiment 1); outline: as §2
# [12] = target: Human immunodeficiency virus type 1 integrase (Human immunodeficiency virus 1) (UniProt Q7ZJM1); test: Percentage inhibition was obtained by performing in vitro assay on purified recombinant integrase by 3''-processing method at 100 micro g/mL (experiment 1); outline: as §2
# [13] = target: T1, Human immunodeficiency virus type 1 integrase; test: Inhibitory concentration against purified recombinant integrase by 3'-processing in 3D search
# [14] = target: T1, Human immunodeficiency virus type 1 integrase; test: Inhibitory concentration against purified recombinant integrase by strand transfer in vitro assay
# [15] = target: T1, Human immunodeficiency virus type 1 integrase; test: Inhibitory concentration against purified recombinant integrase by 3'-processing in vitro assay
# [16] = target: T1, Human immunodeficiency virus type 1 integrase; test: (§3) Inhibitory concentration against purified recombinant integrase by strand transfer 3D search
# [17] = target: T1, Human immunodeficiency virus type 1 integrase; test: as §3; outline: as §1; remark: listed apart in the source
# [18] = target: T1, Human immunodeficiency virus type 1 integrase; test: Inhibitory concentration against purified recombinant integrase by strand transferrin vitro assay; outline: as §1
# Human immunodeficiency virus type 1 integrase (Human immunodeficiency virus 1), sequence (Q7ZJM1 as listed by the source): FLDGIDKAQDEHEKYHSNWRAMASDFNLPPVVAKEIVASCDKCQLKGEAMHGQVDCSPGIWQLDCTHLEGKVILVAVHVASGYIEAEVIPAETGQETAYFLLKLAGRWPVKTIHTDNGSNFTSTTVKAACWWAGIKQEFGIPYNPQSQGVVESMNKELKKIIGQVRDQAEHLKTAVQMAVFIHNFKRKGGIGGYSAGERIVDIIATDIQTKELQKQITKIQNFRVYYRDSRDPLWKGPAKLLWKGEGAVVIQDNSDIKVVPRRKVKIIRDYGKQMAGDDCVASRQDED
# T1 sequence (Q7ZJM1 whole entry): as the sequence (Q7ZJM1 as listed by the source) above
smiles,measurement,setting,value
O=C(CCCCC(=O)c1ccc(O)cc1O)OCCO,IC50,[1],185 µM
same,IC50,[2],294 µM
same,IC50,[3],367 µM
same,IC50,[4],368 µM
same,IC50,[5],234 µM
same,IC50,[6],294 µM
same,IC50,[7],184 µM
same,IC50,[8],233 µM
CCN(CC)CCCC(C)Nc1cc(F)cc2cccnc12 (stereo not given),inhibition,[9],41.2%
same,inhibition,[10],48.9%
same,inhibition,[11],27.6%
same,inhibition,[12],36.5%
O=C(NO)/C(CC(=O)c1ccc(O)cc1O)=N\O,IC50,[1],16.5 µM
same,IC50,[2],29.9 µM
same,IC50,[3],71.3 µM
same,IC50,[4],70.8 µM
same,IC50,[5],35.8 µM
same,IC50,[6],29.9 µM
same,IC50,[7],16.5 µM
same,IC50,[8],35.8 µM
O=C(NNC(=O)c1ccccc1O)c1ccccc1O.O=C(NNCC(O)COc1ccccc1)c1ccccc1O (stereo not given),IC50,[13],1.04 µM
same,IC50,[14],1.5 µM
same,IC50,[15],2 µM
same,IC50,[16],0.801 µM
O=C(NCO)NCOCn1c(=O)n(CO)c(=O)n(CO)c1=O,IC50,[13],5.29 µM
same,IC50,[14],5 µM
same,IC50,[15],5.3 µM
same,IC50,[16],4.98 µM
O=C(N/N=C/c1ccc(O)cc1O)N/N=C/c1ccc(O)cc1O,IC50,[17],20.6 µM
same,IC50,[13],26.3 µM
same,IC50,[18],20.6 µM
same,IC50,[15],26 µM
CCC/C=C/C=C/[C@@H]1C[C@@H](O)[C@@H](O)C(=O)[C@H]1CO,IC50,[1],268 µM
same,IC50,[2],350 µM
same,IC50,[3],289 µM
same,IC50,[4],291 µM
same,IC50,[5],134 µM
same,IC50,[6],350 µM
same,IC50,[7],267 µM
same,IC50,[8],135 µM
O=C(NCCO)c1cc(Cl)ccc1O,inhibition,[9],2.2%
same,inhibition,[10],13.4%
same,inhibition,[11],0%
same,inhibition,[12],0.4%
CCCCCCCCCCCCCCCCCCCN1CN(CO)CN(CO)C1=O,inhibition,[9],43.2%
same,inhibition,[10],69.7%
same,inhibition,[11],54.4%
same,inhibition,[12],20.8%
CCN(CC)CCCC(C)Nc1ccnc2ccc(Cl)nc12 (stereo not given),inhibition,[9],30.6%
same,inhibition,[10],56.6%
same,inhibition,[11],87.4%
same,inhibition,[12],43.7%
O=C(O)CNC(=O)c1ccccc1O,inhibition,[9],33.3%
same,inhibition,[10],33.3%
same,inhibition,[11],25%
same,inhibition,[12],28.9%
COc1cc2oc(-c3ccc(O)cc3)cc(=O)c2c(O)c1C1OC(CO)C(O)C(O)C1O (stereo not given),inhibition,[9],43.4%
same,IC50,[1],134 µM
same,IC50,[2],224 µM
same,inhibition,[10],66.8%
same,IC50,[3],291 µM
same,IC50,[4],291 µM
same,IC50,[5],143 µM
same,inhibition,[11],92.2%
same,IC50,[6],224 µM
same,inhibition,[12],62.7%
same,IC50,[7],134 µM
same,IC50,[8],143 µM
O=C1Oc2ccccc2C(O)C1C(c1ccccc1)C1C(=O)Oc2ccccc2C1O (stereo not given),IC50,[14],38.8 µM
same,IC50,[15],43.4 µM
Cc1cc(CC(=O)NCCO)n(CCO)c(=O)c1,inhibition,[9],30.3%
same,inhibition,[10],47.9%
same,inhibition,[11],90.6%
same,inhibition,[12],45.3%
O=C(OCCO)c1ccccc1O,inhibition,[9],2.6%
same,inhibition,[10],18.9%
same,inhibition,[11],17.1%
same,inhibition,[12],10.9%
O=C(N/N=C/c1ccccc1O)C(O)(c1ccccc1)c1ccccc1,inhibition,[9],56.7%
same,inhibition,[10],74.1%
same,inhibition,[11],70.5%
same,inhibition,[12],34.7%
O=c1ccc2cc(O[C@@H]3O[C@H](CO)[C@@H](O)[C@H](O)[C@H]3O)c(O)cc2o1,inhibition,[9],29.6%
same,inhibition,[10],34.2%
same,inhibition,[11],67.7%
same,inhibition,[12],40.8%
O=C(NN(CCO)CCO)c1ccccc1,inhibition,[9],43.9%
same,inhibition,[10],69.9%
same,inhibition,[11],52.4%
same,inhibition,[12],25%
O=C(N/N=C/c1ccccc1O)C(O)c1ccccc1 (stereo not given),inhibition,[9],45.8%
same,inhibition,[10],70.2%
same,inhibition,[11],77.9%
same,inhibition,[12],37%
COc1cc(N)ccc1C(=O)NC(CCC(=O)O)C(=O)O (stereo not given),IC50,[1],203 µM
same,IC50,[2],230 µM
same,IC50,[3],271 µM
same,IC50,[4],270 µM
same,IC50,[5],270 µM
same,IC50,[6],228 µM
same,IC50,[7],203 µM
same,IC50,[8],271 µM
O=C(CC(O)c1cccnc1)CC(O)c1cccnc1 (stereo not given),inhibition,[9],19.1%
same,inhibition,[10],43.2%
same,inhibition,[11],48.1%
same,inhibition,[12],22.5%
C[C@H]1C(=O)c2c(cc(O)c(C3OC(CO)C(O)C(O)C3O)c2O)OC1c1ccc(O)c(O)c1 (stereo not given in full),IC50,[1],103 µM
same,IC50,[2],177 µM
same,IC50,[3],124 µM
same,IC50,[4],125 µM
same,IC50,[5],47.4 µM
same,IC50,[6],177 µM
same,IC50,[7],103 µM
same,IC50,[8],47.6 µM
O=C(CC(=O)Nc1ccccc1O)Nc1ccccc1O,inhibition,[9],17.6%
same,inhibition,[10],37%
same,inhibition,[11],57.2%
same,inhibition,[12],23.1%
O=C(CC(O)(c1ccccc1)c1ccc(Cl)cc1)NC(=O)c1ccccc1O (stereo not given),IC50,[1],101 µM
same,IC50,[2],182 µM
same,IC50,[3],238 µM
same,IC50,[4],237 µM
same,IC50,[5],141 µM
same,IC50,[6],182 µM
same,IC50,[7],101 µM
same,IC50,[8],142 µM
O=C(NCO)c1ccccc1O,inhibition,[9],10.2%
same,inhibition,[10],55.2%
same,inhibition,[11],61.5%
same,inhibition,[12],25.8%

# — ChEMBL document CHEMBL1129974, “Discovery of HIV-1 integrase inhibitors by pharmacophore searching” (J Med Chem, 1997)
